Assay results from different studies.
Each line is one published result; the experiments were not run side by side.
Target: Dual serine/threonine and tyrosine protein kinase (DSTYK, Homo sapiens, UniProt Q6XUX3)
One construct used (Q6XUX3 1-929): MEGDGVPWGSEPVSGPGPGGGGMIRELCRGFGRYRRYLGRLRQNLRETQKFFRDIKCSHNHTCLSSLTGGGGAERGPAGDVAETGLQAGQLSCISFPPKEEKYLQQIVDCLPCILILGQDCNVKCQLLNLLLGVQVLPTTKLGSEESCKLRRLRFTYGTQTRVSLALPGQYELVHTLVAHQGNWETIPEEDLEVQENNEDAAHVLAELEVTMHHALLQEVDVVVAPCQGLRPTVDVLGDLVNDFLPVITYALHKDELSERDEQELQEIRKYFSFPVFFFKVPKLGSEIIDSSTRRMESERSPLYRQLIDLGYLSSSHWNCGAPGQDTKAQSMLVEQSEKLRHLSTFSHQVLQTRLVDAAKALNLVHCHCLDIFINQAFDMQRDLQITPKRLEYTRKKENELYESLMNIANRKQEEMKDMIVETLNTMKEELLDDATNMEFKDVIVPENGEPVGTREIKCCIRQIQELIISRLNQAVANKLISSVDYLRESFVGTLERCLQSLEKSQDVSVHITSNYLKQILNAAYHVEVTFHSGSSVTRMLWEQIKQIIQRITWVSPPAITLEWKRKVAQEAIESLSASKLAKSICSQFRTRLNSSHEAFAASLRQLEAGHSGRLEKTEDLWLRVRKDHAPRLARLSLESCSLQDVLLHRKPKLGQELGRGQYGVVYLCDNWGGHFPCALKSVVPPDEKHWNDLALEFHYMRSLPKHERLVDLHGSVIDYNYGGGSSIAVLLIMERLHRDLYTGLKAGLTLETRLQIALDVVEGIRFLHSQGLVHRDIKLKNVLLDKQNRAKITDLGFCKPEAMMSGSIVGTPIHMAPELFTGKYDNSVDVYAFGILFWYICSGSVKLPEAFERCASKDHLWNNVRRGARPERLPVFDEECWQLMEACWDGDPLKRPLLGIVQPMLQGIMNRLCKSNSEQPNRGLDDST

SMILES | test | setting | remaining binding
O=C(NCCCN1CCOCC1)c1ccc(Nc2nccc(-c3cc4ccccc4s3)n2)cc1 | binding, competition with immobilised ligand | 1 µM | 76%
COc1ncc2cc3ccccc3nc2c1C#N | cell-free assay, competition with immobilised ligand | 5 µM | 100%
CNC(=O)[C@@H]1CC[C@@H](n2c(-c3ccc4cnccc4c3)nc3ccc(C(=O)NCc4cccc(C(N)=O)c4)cc32)C1 | binding, competition with immobilised ligand | 1 µM | 100%
Cc1cnc(Nc2ccc(C(=O)N3CCC(N4CCCC4)CC3)cc2)nc1-c1cc2ccccc2s1 | binding, competition with immobilised ligand | 1 µM | 22%
CN(CCCC(F)(F)F)c1nccc(-c2cnn3ncccc23)n1 | binding | 1 µM | 88%
CCN1CCN(Cc2ccc(C(=O)Nc3ccc(C)c(Oc4ccc5c(c4)CC(=O)N5)c3)cc2C(F)(F)F)CC1 | binding, competition with immobilised ligand | 1 µM | 100%
CC1CCCN1c1nccc(-c2cnn3ncccc23)n1 (stereo not shown) | binding | 1 µM | 100%
CN1CCN(c2cnc3c(C4CCN(C(=O)c5ccc(OC(F)(F)F)cc5N)CC4)ncnc3c2)CC1 | cell-free assay, competition with immobilised ligand | 1 µM | 100%
COc1cnc(Nc2cccc(S(N)(=O)=O)c2)nc1N1CCN(c2ccccc2)C(=O)C1 | binding, competition with immobilised ligand | 1 µM | 89%
O=C1CCc2cc(Nc3cc(OC4CCOCC4)c([N+](=O)[O-])cc3Cl)ccc2N1 | cell-free assay, competition with immobilised ligand | 1 µM | 90%
CN(C)c1nccc(-c2cnc3ncccn23)n1 | binding | 1 µM | 78%
O=C(c1ccc(Nc2nccc(-c3cc4ccccc4s3)n2)cc1)N1CCC(N2CCCC2)CC1 | binding, competition with immobilised ligand | 1 µM | 37%
CCc1ccccc1C(=O)Nc1n[nH]c2c(C)c(F)c(C3C(C#N)=C(C)N(C)C(C)=C3C#N)cc12 | cell-free assay, competition with immobilised ligand | 1 µM | 95%
CN(C)c1ncc(F)c(-c2cnn3ncccc23)n1 | binding | 1 µM | 69%
O=C(N1CCS(=O)(=O)CC1)N1C[C@H](c2ccc(OC(F)(F)F)cc2)C[C@H](c2nc(C3CC3)no2)C1 | cell-free assay, competition with immobilised ligand | 1 µM | 100%
N[C@@H]1CCN(c2nccc(-c3cnn4ncccc34)n2)C1 | binding | 1 µM | 100%
C[C@@H]1CN(c2cc(-c3n[nH]c4ccc(OC5(C)CC5)cc34)ncn2)C[C@H](C)O1 | cell-free assay, competition with immobilised ligand | 0.1 µM | 77%
O=C(NCC1CCOCC1)c1n[nH]cc1NC(=O)c1c(F)cccc1F | binding, competition with immobilised ligand | 1 µM | 86%
CO[C@@H](C)c1c(Nc2ccc([C@@H](N(C)C(=O)C3CCS(=O)(=O)CC3)C(F)(F)F)cc2)cnc2cc(Cl)nn12 | cell-free assay, competition with immobilised ligand | 1 µM | 100%
Nc1ncc2c(n1)-c1c([nH]c3ccc(C#CC4CC4)cc13)CCCC2 | binding, competition with immobilised ligand | 1 µM | 19%
CNC(=O)c1ccc(Nc2ncc(C(F)(F)F)c(NCc3nccnc3N(C)S(C)(=O)=O)n2)cc1 | cell-free assay, competition with immobilised ligand | 0.1 µM | 87%
C[C@@H]1CCN(c2nccc(-c3cnn4ncccc34)n2)C1 | binding | 1 µM | 77%
